Experimental data as given in ChEMBL document CHEMBL3232978, “Efficient synthesis of novel glutamate homologues and investigation of their affinity and selectivity profile at ionotropic glutamate receptors” (Bioorg Med Chem Lett, 2014).

Key:
[1] = target: Glutamate receptor ionotropic, AMPA (Rattus norvegicus) (UniProt P19491+P19492+P19493+P19490); experiment: Displacement of [3H]AMPA from AMPA receptor in Sprague-Dawley rat brain cortical synaptic membranes at 100 uM after 1 hr by liquid scintillation counting
How it was run: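 In rat cortical membrane binding, test compounds were applied at a single concentration of 100 µM. Percent displacement of bound [3H]AMPA (AMPA sites) or [3H]KA (kainate sites) was recorded.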

[2] = target: Glutamate receptor ionotropic, AMPA (Rattus norvegicus, UniProt P19490+P19491+P19492+P19493); experiment: Displacement of [3H]AMPA from AMPA receptor in Sprague-Dawley rat brain cortical synaptic membranes after 1 hr by liquid scintillation counting
How it was run: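 Radioligand displacement in rat cortical membranes: [3H]AMPA labelled AMPA receptors and [3H]KA labelled kainate receptors. Results are reported as IC50 for displacement of the radioligand.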

[3] = tested on: kainate receptor (Rattus norvegicus); experiment: Displacement of [3H]KAIN from kainate receptor in Sprague-Dawley rat brain cortical synaptic membranes at 100 uM after 1 hr by liquid scintillation counting
Glutamate NMDA receptor [4] = experiment: Displacement of [3H]CGP39653 from NMDA receptor in Sprague-Dawley rat brain cortical synaptic membranes after 1 hr by liquid scintillation counting v
How it was run: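 Competition binding on rat cortical membranes, with [3H]CGP39653 labelling NMDA receptor sites. Ki values were derived and expressed as mean pKi ± SEM from three independent experiments. Hill coefficients were also determined.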

[5] = target: kainate receptor (Rattus norvegicus); experiment: Displacement of [3H]KAIN from kainate receptor in Sprague-Dawley rat brain cortical synaptic membranes after 1 hr by liquid scintillation counting
Glutamate NMDA receptor [6] = experiment: Displacement of [3H]CPP from NMDA receptor in Sprague-Dawley rat brain cortical synaptic membranes after 1 hr by liquid scintillation counting v

inhibition [1] | IC50 [2] | inhibition [3] | Ki (Glutamate NMDA receptor [4]) | IC50 [5] | Ki (Glutamate NMDA receptor [6]) | SMILES
5% | > 100 µM | 5% | 32 µM | > 100 µM | – | N[C@H](CCCc1ccccc1C(=O)O)C(=O)O
– | – | – | – | – | 13 µM | N[C@H](CCCC(=O)O)C(=O)O
5% | > 100 µM | 5% | > 100 µM | > 100 µM | – | N[C@H](C/C=C/c1ccccc1C(=O)O)C(=O)O
5% | > 100 µM | 5% | 14 µM | > 100 µM | – | N[C@H](CCCc1cscc1C(=O)O)C(=O)O
5% | > 100 µM | 5% | 52 µM | > 100 µM | – | N[C@H](C/C=C/c1cscc1C(=O)O)C(=O)O
